Laboratory results as given in ChEMBL document CHEMBL1133014, “Design, synthesis, and SAR of novel carbapenem antibiotics with high stability to Xanthomonas maltophilia oxyiminocephalosporinase type II” (2000).
Values after ≈ are worked out from the molar mass of the structure shown.

Legend:
Format in all cases: functional
[1] = system: Stenotrophomonas maltophilia; assay: Minimum protective concentration against beta-lactamase of Xanthomonas maltophilia GN 12873 (CXase-II)
In short: (§1)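 Minimum protective concentration taken as the lowest β-lactam concentration protecting a chromogenic indicator from β-lactamase hydrolysis within 1.0 h under standard conditions. Hydrolysis was read as a distinct red color. Compound stability without enzyme was checked at 37 °C in phosphate buffer, pH 6.5.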

Staphylococcus aureus [2] = assay: In vitro antimicrobial activity against Staphylococcus aureus 95 (methicillin-resistant strain) was determined
In short: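 Agar dilution MIC: organisms were deposited onto medicated agar plates with a Steers-type replicator. MIC was read as the lowest antibiotic concentration preventing visible growth. Values are averages of duplicate determinations with standard error.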

Klebsiella pneumoniae = assay: In vitro antimicrobial activity against Klebsiella pneumoniae NCTC 418 was determined
In short: (§2)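 MIC by agar dilution: organisms applied onto antibiotic-containing agar plates with a Steers-type replicator. MIC taken as the lowest concentration preventing visible growth, averaged from duplicate determinations (± standard error).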

Staphylococcus aureus [3] = assay: In vitro antimicrobial activity against Staphylococcus aureus FDA 209P was determined; in short: as §2
[4] = In vitro antimicrobial activity against Xanthomonas maltophilia GN 12873 in combination (1:1 w/w) with imipenem; settings: Stenotrophomonas maltophilia; in short: as §2
Pseudomonas aeruginosa [5] = assay: Minimum protective concentration against beta-lactamase of Pseudomonas aeruginosa 18S-H; in short: as §1
Escherichia coli = assay: In vitro antimicrobial activity against Escherichia coli ATCC 39188 was determined; in short: as §2
Pseudomonas aeruginosa [6] = assay: In vitro antimicrobial activity against Pseudomonas aeruginosa 1101-75 was determined; in short: as §2
Staphylococcus aureus [7] = assay: Minimum protective concentration against beta-lactamase of Staphylococcus aureus 95; in short: as §1
[8] = In vitro antimicrobial activity against Xanthomonas maltophilia GN 12873 was determined; settings: Stenotrophomonas maltophilia; in short: as §2
Pseudomonas aeruginosa [9] = assay: In vitro antimicrobial activity against Pseudomonas aeruginosa 18S-H was determined; in short: as §2
[10] = system: Stenotrophomonas maltophilia; assay: Minimum protective concentration against beta-lactamase of Xanthomonas maltophilia GN 12873 (CXase-I); in short: as §1

Structure (SMILES)	MPC [1] [µg/mL]	MIC (Staphylococcus aureus [2]) [µg/mL]	MIC (Klebsiella pneumoniae) [µg/mL]	MIC (Staphylococcus aureus [3]) [µg/mL]	MIC [4] [µg/mL]	MPC (Pseudomonas aeruginosa [5]) [µg/mL]	MIC (Escherichia coli) [µg/mL]	MIC (Pseudomonas aeruginosa [6]) [µg/mL]	MPC (Staphylococcus aureus [7]) [µg/mL]	MIC [8] [µg/mL]	MIC (Pseudomonas aeruginosa [9]) [µg/mL]	MPC [10] [µg/mL]
O=C(Cc1ccccc1)N[C@@H]1C(=O)N2C(C(=O)O)=C(C(=O)O)C[C@H]12 (racemic)	29.4	13.9 (≈ 42 µM)	0.56 (≈ 1.7 µM)	0.03 (≈ 0.0908 µM)	1.58	2.38	0.48 (≈ 1.45 µM)	5.63 (≈ 17 µM)	2.2	9.61 (≈ 29.1 µM)	28.2 (≈ 85.3 µM)	25.5
O=C(Cc1ccccc1)N[C@@H]1C(=O)N2C(C(=O)O)=CC[C@H]12 (racemic)	33.6	30.7 (≈ 107 µM)	1.92 (≈ 6.71 µM)	0.12 (≈ 0.419 µM)	2.15	4.21	0.98 (≈ 3.42 µM)	8.91 (≈ 31.1 µM)	3.45	10.3 (≈ 35.9 µM)	31.6 (≈ 110 µM)	30
C[C@@H](O)[C@H]1C(=O)N2C(C(=O)O)=C(SCCNC=N)C[C@H]12.O [IMIPENEM]	0.87	15.7	0.4	0.02		35.61	0.35	4.71	30.12	> 128	35.6	46.8
COC(=O)CC1=C(C(=O)O)N2C(=O)[C@@H](NC(=O)Cc3ccccc3)[C@H]2C1 (racemic)	35	18.5 (≈ 51.7 µM)	0.77 (≈ 2.15 µM)	0.04 (≈ 0.112 µM)	0.98	8.74	0.67 (≈ 1.87 µM)	1.8 (≈ 5.02 µM)	6.87	5.97 (≈ 16.7 µM)	21.3 (≈ 59.4 µM)	30.4
CC1(C)S[C@@H]2[C@H](NC(=O)Cc3ccccc3)C(=O)N2[C@H]1C(=O)O [PENICILLIN G]	28.8	> 128	> 128	0.51 (≈ 1.53 µM)		1.03	2.87 (≈ 8.58 µM)	> 128	1.85	> 128	> 128	23.6
COC(=O)C1=C(C(=O)O)N2C(=O)[C@@H](NC(=O)Cc3ccccc3)[C@H]2C1 (racemic)	16.7	8.3 (≈ 24.1 µM)	0.15 (≈ 0.436 µM)	0.01 (≈ 0.029 µM)	2.01	1.02	0.2 (≈ 0.581 µM)	0.89 (≈ 2.58 µM)	0.98	12.1 (≈ 35.2 µM)	12.1 (≈ 35.1 µM)	14.6
CC(=O)OCCC1=C(C(=O)O)N2C(=O)[C@@H](NC(=O)Cc3ccccc3)[C@H]2C1 (racemic)	47.8	14.9 (≈ 40.1 µM)	1.08 (≈ 2.9 µM)	0.05 (≈ 0.134 µM)	0.39	5.87	0.69 (≈ 1.85 µM)	2.87 (≈ 7.71 µM)	6.12	4.12 (≈ 11.1 µM)	17.2 (≈ 46.2 µM)	27.5
O=C(Cc1ccccc1)N[C@@H]1C(=O)N2C(C(=O)O)=C(CCO)C[C@H]12 (racemic)	42.1	19.2 (≈ 58.2 µM)	0.88 (≈ 2.66 µM)	0.07 (≈ 0.212 µM)	0.77	6.98	0.75 (≈ 2.27 µM)	3.51 (≈ 10.6 µM)	7.18	6.73 (≈ 20.4 µM)	22.6 (≈ 68.5 µM)	36.7
